From the RNAGym collection of RNA variant scans (doi:10.1101/gad.245936.114)
This sample holds only a part of the variants without activity.

B1: tRNA (parent)
chain: CUCUCGGUAGCCAAGUUGGUUUAAGGCGCAAGACUUUAAUUUAUCACUACGAAAUCUUGAGAUCGGGCGUUCGACUCGCCCCCGGGAGAUUUUUUCCUCGAGCAA

Variants of: B1
Test: nonsense suppression (GFP-seq) (ratio to wild type); higher = more function; SUP4oc tRNA, yeast GFP reporter sort-seq
Procedure, shortened: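 Sorted GFP/RFP bins of yeast were each Illumina-sequenced with a phred ≥30 cutoff; the cells held a genome-integrated ochre-suppressor tRNA variant from a library with ~3% random mutations, a galactose-driven GFP ochre reporter, and RFP. Culture was in raffinose/galactose medium containing 80 mg/L adenine. Nonsense suppression, termed GFPSEQ, is the median GFP/RFP of the bins weighted by each variant's estimated cell share per bin, relative to the unmutated parent tRNA, for variants reaching ≥100 reads and ≥30 cells.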

Row | Variant | nonsense suppression
1 | U17A G32C U71G | 0.0947
2 | G18C A24C A33U | ≤ 0.026
3 | U16G C34U | ≤ 0.026
4 | G18C A33G C80G | ≤ 0.026
5 | G19U A24G G78C A89C | ≤ 0.026
6 | U16C U17G | 1.07
7 | U16C C68A G88U | ≤ 0.026
8 | G19C U21C | ≤ 0.026
9 | U17G U55C | 0.0769
10 | U17A A60C | 0.19
11 | G18C C29U G85A G88A | ≤ 0.026
12 | U16A U22G C79U | 0.208
13 | G19U A23U C34A U63G | ≤ 0.026
14 | G15U G18A U58C G85U | ≤ 0.026
15 | G18A G73A | ≤ 0.026
16 | U20A A74U | 0.0745
17 | G18A U21G C34U | ≤ 0.026
18 | U17A U70G | ≤ 0.026
19 | U16G G28U U35G G59A G85A | ≤ 0.026
20 | U17C U55C G59A G66C | ≤ 0.026
21 | G19C U63C C83A | 0.789
22 | U16G U17A | 1.05
23 | U16G U17C | 1.05
24 | U16G A54U U63G | 0.278

Row | Variant | nonsense suppression
25 | U16C A30G | 1.17
26 | G18A A54U | ≤ 0.026
27 | G19A U63C C82A | ≤ 0.026
28 | U17C C68A C82U | ≤ 0.026
29 | G19U A60U G73U | ≤ 0.026
30 | U16A U71G C75G | ≤ 0.026
31 | G19C C56U U57C | ≤ 0.026
32 | G19A C64G C68U C82A | ≤ 0.026
33 | U16C C82G | ≤ 0.026
34 | G15U U55A | ≤ 0.026
35 | G18U G25A G78U | ≤ 0.026
36 | U17C U63A C72G | ≤ 0.026
37 | U16G C29U | 1.11
38 | G15U A24G G86C | ≤ 0.026
39 | G18C C27G G67A G69C | 1.05
40 | U17C A54U | 0.788
41 | G18U A30U G78U | ≤ 0.026
42 | G15C G65A | ≤ 0.026
43 | U17A A33C U76C C79A C80U | ≤ 0.026
44 | U16A C29U | 0.186
45 | U16A A30G | 0.312
46 | U16A G73A | 0.63
47 | U16G U17A G19A C27A | ≤ 0.026
48 | U17G G19C U21A U57A G78U | ≤ 0.026

Row | Variant | nonsense suppression
49 | U16G U76C | 1.07
50 | U16G G25C U55G | ≤ 0.026
51 | U16C A31G U57C | 0.922
52 | U20A C75G G85U | 0.154
53 | G19C G67C | ≤ 0.026
54 | U20A C34U G66U | ≤ 0.026
55 | G18U C82U G86C | ≤ 0.026
56 | G18U G25U G67C | ≤ 0.026
57 | G19A C34A G59A G73U C82U | ≤ 0.026
58 | U16C U21C A31U | 0.204
59 | G18U G19A | ≤ 0.026
60 | U16G U17C C72A | 0.27
61 | G18A A24C | 0.0483
62 | U17G U22G | 1.04
63 | G15U U70A G85U | ≤ 0.026
64 | G15C U17G G19C G25U | ≤ 0.026
65 | G19A U21G C64U | ≤ 0.026
66 | G15U U35A U63C C68A | ≤ 0.026
67 | U16G C29U A89C | ≤ 0.026
68 | U17C A30G A31G | 0.0827
69 | U17G U63C | 0.799
70 | G19U A54U C72G | ≤ 0.026
71 | U17A U21C G85A | 1.06
72 | U16C U21G A31G G32C G69A U71C C75A G86A | ≤ 0.026

Row | Variant | nonsense suppression
73 | U16C U17C G18A G67A | ≤ 0.026
74 | G15U A23G G65C | ≤ 0.026
75 | U17A G61C | 0.665
76 | U17A G61A | 0.83
77 | U17A A23C C68G | ≤ 0.026
78 | G18A G25U C27U G67C | ≤ 0.026
79 | U17G G67A | 0.0593
80 | U16A A24C | 0.872
81 | U17A U22G | 1.03
82 | G19A G26U C27G | ≤ 0.026
83 | U17G U63A C75A G85A | 1.08
84 | U16A G85A | 1.03
85 | G18C G88A | 0.135
86 | U17G A87G | 0.752
87 | U20A A60U C79U | 0.212
88 | G15U U71A C82G | ≤ 0.026
89 | U16A U22C | 1.08
90 | U17C U22A | 0.758
91 | U17C U22C A60G | 0.348
92 | U16C G78A | 0.837
93 | U16C G78U | 0.454
94 | G18U G59A | ≤ 0.026
95 | U17G U21C | 1.05
96 | U17G U21G | 0.717

Row | Variant | nonsense suppression
97 | U17G U21A | 1.16
98 | G18U A33U C82U A89C | ≤ 0.026
99 | U16A G61A | 0.819
100 | U17A A31G C72G U76A G78U | ≤ 0.026
101 | G19C A30U | ≤ 0.026
102 | U17A U76C | 1.06
103 | U17C G84A | 0.048
104 | G19U G28A C56G | ≤ 0.026
105 | U17C G19A C27G | ≤ 0.026
106 | G18C A89G | ≤ 0.026
107 | G18A U55A U58A | ≤ 0.026
108 | U17A G25C | 0.068
109 | U17A G28U A31C C80G G84C G86A | ≤ 0.026
110 | U17G A33U U63G C68A U71G | ≤ 0.026
111 | U17G A60C | 0.188
112 | G19A A33U U71A | ≤ 0.026
113 | G19U G28A | 0.0287
114 | U16C C29U | 1.11
115 | U17C U63A | 0.197
116 | U17C U63G | 0.804
117 | U17C U63C | 1.18
118 | U20A A24U | 0.0696
119 | U20A A24C | 0.192
120 | U20A A23G U63C | ≤ 0.026

Row | Variant | nonsense suppression
121 | U20A G85U | 0.0676
122 | U17G C64A | 0.0364
123 | U16G C83U | 0.223
124 | U20A | 1.18
125 | U16G A24U | 0.221
126 | U17G A54G U55G | ≤ 0.026
127 | U17G C83A | ≤ 0.026
128 | G18C G19A A24U | ≤ 0.026
129 | G15C U22C G28C | ≤ 0.026
130 | U17C U55C | 0.444
131 | G18U U20G G65C G66C | ≤ 0.026
132 | U17A A87G | 1.19
133 | U16G C56A U58G A60C | ≤ 0.026
134 | U16C G73A | 1.22
135 | G19U C29A G59A | ≤ 0.026
136 | U17A G26U A89U | ≤ 0.026
137 | U20A C56A G66A | ≤ 0.026
138 | G15U C68U G78C C82G G84A | ≤ 0.026
139 | U17A A24C | 0.902
140 | U17A A24G | 0.0262
141 | U17A A24U | 0.2
142 | G19C C34U U71C C82G | ≤ 0.026
143 | U20A U22C | 1.11
144 | G18C A54G | ≤ 0.026

Row | Variant | nonsense suppression
145 | U16G U70A C82A | ≤ 0.026
146 | U16C U21C | 1.03
147 | U20A G78A | 0.0977
148 | U17G G28A | 1.12
149 | U17G G28C | 0.209
150 | U17G G61C | 0.371
151 | U17G G61U | 0.832
152 | G19C U21C G66C G84A G86A | ≤ 0.026
153 | U17G A31G | 1.15
154 | U17C A33G | 0.0608
155 | G15U G19A A54U A62G C79A | ≤ 0.026
156 | U20A C75G | 0.473
157 | U16A U76C | 1.19
158 | U16A G59A | 0.32
159 | U17G G19U | 1.05
160 | U17G G19A | 0.204
161 | G15U C68G | ≤ 0.026
162 | U17A U55C | 0.176
163 | U17A C79A | ≤ 0.026
164 | G15U U17A U55C | ≤ 0.026
165 | U17G C79U | 0.764
166 | G15U A23G U55G | ≤ 0.026
167 | U20A U35G A60C G69A C82A | ≤ 0.026
